These results are taken from ChEMBL document CHEMBL4513216, “Probing the Open Global Health Chemical Diversity Library for Multistage-Active Starting Points for Next-Generation Antimalarials” (ACS Infect Dis, 2020).

The structures appear in SMILES notation.

This data set is described as follows: Toxicity liver stage against HepG2, at 10uM. Type of data set: cell-based. On the set-up: test concentration 10 uM, cell line HepG2-A16-CD81EGFP. The settings on record: human, HepG2-A16-CD81EGFP cells; read-out: INHIBITION
The essentials:
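Uninfected HepG2-A16-CD81EGFP cells, 3 × 10^3 per well, 1536-well, plated on prespotted compound at 10 μM final, parasite-free screening media added to match infected plates; puromycin 10 μM positive, DMSO 0.5% negative; run in parallel with 48 h PbLuc assay at 37 °C, 5% CO2; viability by CellTiter-Glo luminescence, normalized to controls.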
As to `CC1CCCCN1Cc1nc(C2CC2)no1` (stereo not given), the cytotoxicity at 10 µM is 4.48%.
Under `Cc1cc(-c2nn(C)c(Cl)c2CN2CCOC(C(=O)O)C2)no1` (stereo not given) stands 4.04%; under `Cc1ccc(CN2CCC3(C2)C(=O)N(CC(C)C)c2ccccc23)s1` (stereo not given), -0.324%; under `Nc1nc(Sc2cccs2)cc(N2CC[C@H](CO)[C@H](O)C2)n1`, 2.68%.
Under `Cc1n[nH]c(C)c1Sc1ccccc1NC(=O)N1CCCC(C(N)=O)C1` (stereo not given) stands -7.59%; under `Cc1ccc([C@H]2CN(CCO)C[C@@H]2NC(=O)CN2CCCCC2=O)o1`, 2.1%; under `CCOc1nn(CC)cc1-c1nnc(SCc2cccnc2)n1CC`, -0.244%.
`Cc1nn(C)c(N(C)C)c1CNCc1ccc2c(c1)OCO2`: the cytotoxicity at 10 µM is -2.51%.
Under `CC(C)NC(=O)CNC(=O)C12CCC(=O)N1c1cc(Cl)ccc1S2` (stereo not given) stands 11.7%; under `COCCN1CCC(CN(CC2CCCO2)C(=O)CCNC(C)=O)CC1` (stereo not given), -5.99%; under `C[C@]1(O)CCN(Cc2c[nH]cn2)C[C@@H]1Oc1cccc(F)c1`, -5.72%.
Under `COc1ccc2c(c1)c(-c1nc(N(C)C)ncc1CN)cn2C` stands 7.43%; under `CCc1nc2n(n1)CC(NCc1nc3ccccc3nc1C)CC2` (stereo not given), -141%; under `CN(c1ncnc2ccccc12)C1CCCN(c2cccnn2)C1` (stereo not given), 19.5%.
Regarding `Cc1nn(C)c(N(C)C)c1CNCC(O)c1ccccc1F` (stereo not given), the cytotoxicity at 10 µM is -7.9%.
For the compound `CCOc1ccc(S(=O)(=O)NC(=O)CCC2CCCO2)cc1` (stereo not given), the cytotoxicity at 10 µM was -11.5%.
Regarding `Cc1nc2ccc(C(=O)N3CC[C@H](O)[C@@H](N4CCOCC4)CC3)cc2[nH]1`, the cytotoxicity at 10 µM was -8.32%.
`O=C(O)[C@@H]1CN(Cc2c[nH]c(CC3CCCC3)n2)C[C@H]1c1ccncc1`: the cytotoxicity at 10 µM was found to be 1.08%.
Consider `O=C(c1cccc(-c2ncc[nH]2)c1)N1CCC(N2CCCC(O)C2)CC1` (stereo not given), for which the cytotoxicity at 10 µM came to 6.42%.
Under `COc1ccc(C)cc1CCNS(=O)(=O)c1ccc2c(c1)CCC(=O)N2` stands -45.5%; under `O=C(NCCc1nccs1)C(c1ccccc1)n1cnnn1` (stereo not given), 5.28%; under `COc1ccc(C2CCCN2c2cnccn2)c(OC)c1` (stereo not given), 3.72%.
Under `O=C(CN1CCN(c2ncnc3cccc(F)c23)CC1)N1CCCC1` stands 3.65%.
`CSCCc1n[nH]c2c1CN(S(=O)(=O)c1cn(C)c(C)n1)CC2`: the cytotoxicity at 10 µM is 8.58%.
Under `c1ccc2cc(OCCCN3CCn4c(nnc4C4CC4)C3)ccc2c1` stands -11.3%; under `COc1cc(C(=O)N2CCC3(CC2)Nc2ccccc2NC3=O)ccn1`, 0.701%; under `Cc1c[nH]c(CN(C)C(=O)CCn2cnc3ccccc32)n1`, 9.67%.
Under `O=c1cccnn1CC1CN(c2ncc(F)cn2)Cc2nccn2C1` (stereo not given) stands 4.65%.
Consider `COCCN(Cc1sccc1C)Cc1nccn1CCOC`, for which the cytotoxicity at 10 µM came to 2.33%.
`Cn1nc(C(C)(C)C)cc1NC(=O)Cn1ccnc1`: the cytotoxicity at 10 µM is 1.5%.
Under `O=C(Nc1ccc2c(c1)OCO2)N1CCN(CCn2ccnc2)CC1` stands -14.2%; under `COc1ccc(COCC(O)CNC(=O)c2cc(C)oc2C)cc1` (stereo not given), -13.3%; under `CN1CCN(C(=O)c2nnc3ccc(Cl)cc3n2)CC1`, 6.28%.
Under `COCCN1CCO[C@@H]2CN(C(=O)Cc3ccc(F)cc3)CC[C@@H]2C1` stands 7.07%; under `CCc1nc(C2CCCN(C(=O)c3cc(C(C)C)[nH]n3)C2)no1` (stereo not given), -1.24%; under `Cc1c(S(=O)(=O)N(CCc2ccccc2)Cc2ccn(C)n2)cnn1C`, 3.82%.
Under `CN(C)c1cc(C(=O)N2CCN(c3cnccn3)CC2)ccn1` stands -7.64%; under `CS(=O)(=O)N1CCCCC12CCCN(Cc1nccs1)C2` (stereo not given), 9.94%; under `Cc1cc(C)cc(OCCN(C)Cc2ccc(S(=O)(=O)N(C)C)o2)c1`, 8.2%.
As to `CN(C)C(C(=O)NCC1(C)COC1)c1cccc(F)c1` (stereo not given), the cytotoxicity at 10 µM was -6.41%.
In the case of `O=C(c1c2c(N3CCOCC3)ncnc2n2ccccc12)N1CCCC1`, the cytotoxicity at 10 µM is -1.52%.
Consider `CC(C)=CCN1C[C@@H]2CC[C@H]1CN(C(=O)c1ccc3c(c1)OCO3)C2`, for which the cytotoxicity at 10 µM was -0.988%.
Under `CCN(CC)c1ccc(NC(=O)NCC2CCOC2)cn1` (stereo not given) stands 2.14%; under `O=C1NCCN(Cc2cccnc2)C1CC(=O)N1CCc2n[nH]cc2C1` (stereo not given), -4.05%; under `CCc1nc(CN(C(C)=O)C2CCN(CCc3cnn(C)c3)C2)no1` (stereo not given), -6.38%.
In the case of `Cc1nc(COC[C@@H]2CCC[C@@]23CN(C)CCO3)cs1`, the cytotoxicity at 10 µM was -88.9%.
Under `CC1CCN(C(=O)C2CCCN(C(=O)Nc3ccccn3)C2)CC1` (stereo not given) stands -2.98%; under `CC(C)c1nc(N2CC(N3CCCCC3C)C2)c2cnn(C)c2n1` (stereo not given), -15.5%; under `CN1CCN(C(=O)c2ccc(Cn3cc(Br)cn3)cc2)CC1`, -3.7%.
Under `CN1CCOC[C@H]1c1nc(-c2cccnc2)c[nH]1` stands -0.405%.
Under `Cc1cc(C)nc(N2CCC(c3cc(CCO)[nH]n3)C2)n1` (stereo not given) stands 4.15%; under `O=C1NC(C(=O)NCc2cccnc2Oc2ccc(F)c(F)c2)CO1` (stereo not given), -0.115%.
With `CCc1cccc(NS(=O)(=O)c2cc3c(c(C(=O)O)c2)OCCO3)c1`, the cytotoxicity at 10 µM came out at 2.89%.
Under `O=C([C@H]1CN(Cc2nccs2)C[C@H]2OCC[C@@H]12)N1CCCC1` stands -94.1%.
Under `CC(c1ccccc1)n1c(SCC(=O)O)nnc1-c1ccn[nH]1` (stereo not given) stands -0.0682%.
For `O=C(NCCC(=O)N1CCCC1)c1ccc(SCc2cccnc2)cc1`, the cytotoxicity at 10 µM came out at 8.95%.
Under `Cc1noc(C)c1S(=O)(=O)NC(=O)COc1ccc2c(c1)CCC2` stands -3.07%.
Under `Cn1ccc2c(C(=O)N3CCCC(c4nnc[nH]4)C3)cccc21` (stereo not given) stands 1.92%; under `Cc1noc(CS(=O)(=O)c2cc(F)ccc2F)n1`, -0.23%; under `CC[C@H](C)Nc1nccc(-c2cnc3sc(C)cn3c2=O)n1`, -6.02%.
Under `Cc1ccc(Cl)cc1N1CCC(CNC(=O)CCn2ccnn2)C1` (stereo not given) stands -5.72%.
In the case of `Cc1cc(N2CCOCC2)nc(N(C)CCO)c1C#N`, the cytotoxicity at 10 µM amounted to 2.17%.
Under `CCOC(=O)c1ccc(NC(=O)c2cc3c([nH]c2=O)CCCC3)cc1` stands 9.13%; under `CCCNC(=O)CNc1ccc(C(=O)N2CCCCC2C)cc1C` (stereo not given), -7.67%; under `c1cncc(CN2CCCC3(COCCN(c4cnccn4)C3)C2)c1` (stereo not given), -0.0653%.
Under `CC(C)c1cc(Br)ccc1NC(=O)NCC(O)CO` (stereo not given) stands 9.45%; under `CC(c1nc(C2CC2)no1)N1CCN(Cc2cccc(F)c2F)CC1` (stereo not given), -4.93%.
Under `CC(C)N1CCO[C@H]2CN(S(=O)(=O)c3ccc(C#N)cc3)C[C@H]21` stands 7.55%.
For `COCC(=O)N1CCN(c2cc(-n3cccc3)nc(C)n2)CC1`, the cytotoxicity at 10 µM is -6.81%.
Under `Cc1n[nH]c(=O)c2c(NC(=O)CN3CCOC(C)C3)oc(C)c12` (stereo not given) stands -0.524%; under `O=C(c1cccnc1O)N1CCCN(c2cccnn2)CC1`, 6.82%; under `CC(C(=O)NCc1ccnc(OC2CCCC2)c1)n1cncn1` (stereo not given), 10.4%.
Under `Cc1cnc(N2CCN3C[C@H](OCc4cccc(C)n4)C[C@H]3C2)nc1` stands -1.25%; under `CC(C)CCN(C(=O)c1cccc(NC(N)=O)c1)C1CC1`, -6.46%; under `O=C(NCc1ccnc(C2CCCOC2)n1)c1cccs1` (stereo not given), 0.44%.
Under `CCS(=O)(=O)N1CCC2(CCCN(Cc3ccc(F)c(F)c3)C2=O)C1` (stereo not given) stands 17.6%; under `Cc1cccc(CN2C[C@@H]3COC[C@]3(CNC(=O)c3ccno3)C2)n1`, 3.84%.
Turning to `Cc1cc(CN2CCc3nc(C(C)C)nc(O)c3CC2)c(C)s1`, the cytotoxicity at 10 µM was -0.782%.
Under `CCC[C@@H]1CN(Cc2cc3c(cc2OC)OCCO3)C[C@H]1C(=O)O` stands -9.47%.
Under `Cc1cccc(-c2nc(C)nn2CC(=O)NCC(C)C)c1` stands -27.9%; under `CC(C)C(C)N1Cc2cccc(NCC(=O)N(C)C)c2C1` (stereo not given), 8%.
Under `O=C(C1CCOCC1)N1CCc2onc(COc3cccnc3)c2C1` stands -69.6%; under `Cc1noc(CN(C)CC(c2cccs2)N2CCOCC2)n1` (stereo not given), -0.524%.
As for `CCn1cc(CN2CCCN(C(=O)c3sccc3C#N)CC2)cn1`, the cytotoxicity at 10 µM was -6.41%.
In the case of `Cc1cccc(NC(=O)N2CCN(Cc3nnc(C(C)C)o3)CC2)c1`, the cytotoxicity at 10 µM is -1.02%.
Under `Cc1nc(CN2CCCCC2Cn2cncn2)nc2ccccc12` (stereo not given) stands -3.46%; under `COc1cccc(N2CCN(C(=O)COc3c(C)occc3=O)CC2)c1`, -1.29%; under `O=C(CC1CCc2ccccc21)NCCSc1cnn[nH]1` (stereo not given), 0.878%.
Under `CN1CC(=O)N(c2ccsc2)CC12CCN(C(=O)CC1CCCC1)C2` (stereo not given) stands -77.3%; under `Cc1nc(C#N)c(N2CCC(c3nc(-c4ccc(F)cc4)no3)CC2)o1`, 3.86%; under `Cc1c[nH]c(C2CCCN(C(=O)CCc3c(C)n[nH]c3C)C2)n1` (stereo not given), 4.88%.
In the case of `Cc1cc(C)n(-c2cncc(NCCNC(=O)C3CCCC3)n2)n1`, the cytotoxicity at 10 µM was determined as 3.51%.
Under `CCN1CCCC1Cn1ccc2c(OC)c(OC)ccc2c1=O` (stereo not given) stands -2.78%; under `COc1c(C2CCCN2C(=O)c2ccnn2C)c(C)nn1C` (stereo not given), 2.55%.
As to `c1cnnc(N2CCCC2CNCc2nc(C3CC3)no2)c1` (stereo not given), the cytotoxicity at 10 µM is -22.6%.
